# MC4R antagonist: human MC4R antagonism in cAMP assay; P32245; MC4R-expressing cells, MTII-stimulated cAMP, LANCE TR-FRET; inhibition, % at 6.5 µM; actives 0.48% (n = 360,000); AID 540295;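 active = inhibition above its plate's cutoff, the mean of tested wells on that plate plus 3 SD, cut at about 29% in these data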
#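 Material – human MC4R-expressing U2OS cells · Repeats – no replicates · Detection – TR-FRET with Eu-cAMP and labeled anti-cAMP, 671 nm · Times – compound 30 min, challenge 1 h, detection 1 h · Compound – single nominal compound dose of 6.5 µM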
# HTR5A inv ag: inverse agonist of human HTR5A in OPRM1-OPRD1 counter-screen. P47898. HTR5A cell line, luminescence, inverse agonism. inhibition, % at 9.3 µM. actives 0.083% (n = 340,000). AID 504634; in the data active = inhibition mostly above about 23%, no sharp cut-off; inactive = mostly below about 18%
# HTR5A ag ctr: HTR5A agonism, opioid heterodimer counter-screen | activation, % at 9.3 µM | AID 504692 | actives 0.61% (n = 340,000) | HTR5A agonist assay, luminescence, cell-based | P47898; in the data active = activation mostly above about 9.5%, no sharp cut-off; inactive = mostly below about 7.6%
# MOR-DOR ag: agonists of human mu-delta opioid receptor heterodimerization | P35372+P41143 | cells, OPRM1-OPRD1 heterodimerization, luminescence | activation, % at 9.3 µM | actives 0.3% (n = 340,000); in the data active = activation above about 18%
# Target sequence (P35372 whole entry, looked up): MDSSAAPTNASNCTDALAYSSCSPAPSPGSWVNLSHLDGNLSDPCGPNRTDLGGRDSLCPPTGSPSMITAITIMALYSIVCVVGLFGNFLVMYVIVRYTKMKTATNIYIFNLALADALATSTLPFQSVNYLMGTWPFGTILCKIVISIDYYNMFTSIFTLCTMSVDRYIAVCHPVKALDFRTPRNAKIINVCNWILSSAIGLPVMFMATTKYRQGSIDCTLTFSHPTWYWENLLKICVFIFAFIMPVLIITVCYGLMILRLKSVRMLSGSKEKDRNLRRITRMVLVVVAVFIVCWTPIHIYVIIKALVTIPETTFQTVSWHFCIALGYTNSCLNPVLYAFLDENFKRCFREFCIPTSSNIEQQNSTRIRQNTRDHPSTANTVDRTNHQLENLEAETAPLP
# Target sequence (P41143 whole entry, looked up): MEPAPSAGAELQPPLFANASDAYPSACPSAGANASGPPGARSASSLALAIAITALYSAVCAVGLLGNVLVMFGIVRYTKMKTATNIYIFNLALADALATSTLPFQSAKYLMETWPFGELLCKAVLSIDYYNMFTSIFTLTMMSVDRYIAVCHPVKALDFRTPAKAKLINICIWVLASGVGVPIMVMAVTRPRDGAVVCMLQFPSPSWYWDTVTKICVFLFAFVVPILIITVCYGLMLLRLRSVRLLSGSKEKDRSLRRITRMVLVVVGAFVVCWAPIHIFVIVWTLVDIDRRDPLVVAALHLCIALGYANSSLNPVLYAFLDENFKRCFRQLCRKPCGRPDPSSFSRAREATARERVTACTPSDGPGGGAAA
# MC4R ag barr: human MC4R agonism via beta-arrestin | P32245 | U2OS MC4R beta-arrestin complementation, luminescence; percent of melanotan II response, DMSO zero | activation, % at 8.9 µM | actives 0.98% (n = 360,000) | AID 540308;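 active = activation above a per-plate cutoff, the mean activation of sample wells on that plate plus 3 SD, cut at about 8% in these data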
# MOR-DOR inv ag: inverse agonist of human OPRM1-OPRD1 heterodimerization; P35372+P41143; actives 0.21% (n = 340,000); cell-based MOR-DOR heterodimer luminescence, inverse agonism; inhibition, % at 9.3 µM; in the data active = inhibition above about 22%, passing the limit was not always enough
# MC4R barr ag: human MC4R beta-arrestin agonism confirmation; U2OS MC4R beta-arrestin recruitment, luminescence; scaled DMSO 0%, Melanotan II 100%; AID 602192; activation, % at 8.9 µM; actives 31% (n = 2,400); shares compounds with MC4R ag barr;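 active = mean activation across replicates above the hit cutoff set in the earlier primary screen, cut at about 8% in these data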
# MOR DOR agonist: OPRM1-OPRD1 heterodimer agonism counter-screen; shares compounds with MC4R ag barr; U2OS PathHunter beta-arrestin, beta-gal luminescence; percent of deltorphin B response, DMSO zero; activation, % at 9.2 µM; actives 5.8% (n = 2,400); AID 602194;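 active = mean activation across replicates exceeds the hit threshold derived in the earlier primary screen, cut at about 18% in these data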
# A number is an active result; 0 = inactive; - = no result given. Only some compounds are listed: those with a hit (about 2.4% of all), similar ones and a draw of the others.
SMILES,MC4R antagonist,HTR5A inv ag,HTR5A ag ctr,MOR-DOR ag,MC4R ag barr,MOR-DOR inv ag,MC4R barr ag,MOR DOR agonist
CC(C)(C)c1ccc(C(=O)Nc2ccc(NC(=O)c3ccco3)cc2)cc1,0,0,0,0,25,0,0,0
O=C(CSc1nc(CCC2CCCC2)nc2ccccc12)NCc1ccc2c(c1)OCO2,0,0,0,0,20,0,0,0
Cc1cc(C)c(NC(=O)CNC(=O)c2ccccc2OCc2c(C)noc2C)c(C)c1,0,0,0,0,0,0,-,-
CCCCCCCCCCS(=O)(=O)N/N=C/c1ccc([N+](=O)[O-])cc1,0,0,0,0,13,0,0,0
Cc1c(C(=O)N2CCCCC2)c(S(=O)(=O)NCCc2ccc(Cl)cc2)c(C)n1C,0,0,0,0,0,0,-,-
O=c1cc(-c2ccc(O)cc2)oc2c1ccc1ccccc12,0,0,0,0,50,0,0,0
C/C(=N/NC(=O)C1COc2ccccc2O1)c1ccc(Br)s1 (stereo unspecified),0,0,0,0,12.8,0,0,0
COc1ccc(-c2csc(-n3ncc(-c4ccccn4)c3N)n2)cc1,0,0,0,0,0,0,-,-
Cc1ccc(NC(=O)Cn2nc(-c3ccccc3)nc2-c2ccccc2)c(C)c1,0,0,0,0,17,0,0,0
CC(=O)c1ccc(NC(=O)COC(=O)/C=C/c2cccs2)cc1,0,0,0,0,0,0,-,-
Cc1cc(NC(=O)C(C)Oc2ccccc2)no1 (stereo unspecified),0,0,0,0,0,0,-,-
Cc1cccc(N(C)c2cc(C)nc3nc(C)nn23)c1,0,0,0,0,0,0,-,-
CN(C)S(=O)(=O)c1ccc(-c2csc(N/N=C/c3ccco3)n2)cc1,0,0,0,0,0,0,-,-
Cc1cc2c(SCC(=O)NC3CCCC3)ncnc2s1,0,0,0,0,0,0,-,-
COc1ccc(C(=O)NNC(=O)c2cc(C)nc3ccccc23)cc1,0,0,0,0,0,0,-,-
CC(C)(C)c1ccc2c(c1)OC(C(=O)N/N=C\c1ccc[nH]1)CO2 (stereo unspecified),0,0,0,0,11,0,0,0
CCN(CC)c1ccc(/C=N/NC(=O)Cc2nnc(NC(=O)Nc3ccccc3)s2)cc1,0,0,0,0,11,0,0,0
CC/C(=N/Nc1cccc(C)c1)c1cnnc(SC)n1,0,0,0,0,21,0,0,0
CC1CCCC(NCC(O)COC(c2ccc(F)cc2)c2ccc(F)cc2)C1C (stereo unspecified),0,0,0,0,18,0,16,24
COc1ccc(C(=O)Nc2ccc(O)c3ccccc23)cc1OC,0,0,0,0,0,0,-,-
O=C(NC(=S)Nc1ccc(S(=O)(=O)N2CCCCC2)cc1)c1cccs1,0,0,0,0,13,0,0,0
COc1cc2ccccc2cc1C(=O)OCc1nc2ccsc2c(=O)[nH]1,0,0,0,0,15,0,0,0
Cc1ccc(-n2ncc3c(SCc4ccccn4)ncnc32)c(C)c1,0,0,0,0,0,0,-,-
CCOCCc1nnc(NC(=O)c2cc(OC)c(OC)cc2[N+](=O)[O-])s1,0,0,0,0,0,0,-,-
FC(F)Sc1ccc(NC(=S)NC(c2ccccc2)c2ccccc2)cc1,0,0,0,0,9.6,0,0,0
SMILES,MC4R antagonist,HTR5A inv ag,HTR5A ag ctr,MOR-DOR ag,MC4R ag barr,MOR-DOR inv ag,MC4R barr ag,MOR DOR agonist
COc1ccc(CC(=O)Nc2ccc(N3CCOCC3)cc2)cc1OC,0,0,0,0,9.6,0,9.6,0
Cc1ccc2nc(NC(=O)c3cc(-c4ccco4)nc4ccccc34)sc2c1,0,0,0,0,23,0,13,0
O=C1NCCCN1C1OC(CO)C(O)C1O (stereo unspecified),0,-,-,-,0,-,-,-
O=C(COc1ccc(Cl)cc1Cl)NC(=O)c1ccccc1,0,0,0,0,10.4,0,0,0
Cc1cc(C=O)sc1[B-](F)(F)F,0,0,0,0,0,0,-,-
COc1ccc(N=C(N)N=C(N)N)c(OC)c1,0,0,0,0,0,0,-,-
CCOc1ccccc1N1CCN(CC(=O)NC(C)c2ccccc2)CC1 (stereo unspecified),0,0,0,0,0,0,-,-
O=C(N/N=C/c1ccc(F)cc1)c1cccc(NC(=O)c2ccc(F)cc2)c1,0,0,0,0,42,0,0,0
Cc1cccc(C)c1NC(=O)COC(=O)c1cc[n+]([O-])cc1,0,0,0,0,0,0,-,-
COc1ccc(/C=C(/NC(=O)c2cccc([N+](=O)[O-])c2)C(=O)O)cc1,0,0,0,0,0,0,-,-
CCCn1c(=O)c2[nH]c(-c3ccc(OCC(=O)Nc4ccc(C#N)cc4)cc3)nc2n(CCC)c1=O,0,0,0,0,0,0,-,-
NC(=O)CC(NC(=O)c1ccccc1)c1ccc(NCCc2ccc(Cl)cc2)c([N+](=O)[O-])c1 (stereo unspecified),0,0,0,0,13,0,0,0
COc1ccc(CNCc2c(O)c(Cl)cc3c(C)c(C)c(=O)oc23)c(OC)c1,0,0,0,0,0,0,-,-
O=C(NC(=S)NCC1CCCO1)C(c1ccccc1)c1ccccc1 (stereo unspecified),0,0,0,0,13.3,0,0,0
Cc1ccsc1CN(C)Cc1nc(C2CC2)no1,0,0,0,0,0,0,-,-
C/C(=C\c1ccco1)C1C(C#N)=C(N)Oc2n[nH]c(-c3ccc(C)cc3)c21 (stereo unspecified),0,0,0,0,16,0,23,0
COc1ccc(C(C)=O)cc1COc1ccc(Cl)cc1Cl,0,-,-,-,11,-,0,0
CC(C)OCCCNC(=O)CNC(=O)c1ccc(Cl)c(Cl)c1,0,0,0,0,0,0,-,-
Cc1ccc(NC(=O)c2noc3c2CCCCC3)cc1,0,0,0,0,0,0,-,-
Cc1ccc(SCC(=O)NC(=O)Nc2ccc3c(c2)OCCO3)cc1C,0,0,0,0,15,0,0,0
C[C@@H]1CN([C@H](C)CO)C(=O)CCCn2nncc2CO[C@H]1CN(C)S(=O)(=O)c1ccccc1F,0,-,-,-,0,-,-,-
CCN(CC)c1nc(OCCNC(=O)Nc2ccccc2)nc(N(CC)CC)n1,0,0,0,0,13,0,0,0
COc1ccccc1-c1cn[nH]c1-c1ccc(OCc2ccc([N+](=O)[O-])cc2)cc1O,0,0,0,0,15,0,0,0

# Source: PubChem
